From ChEMBL document CHEMBL4619802, “Discovery and Characterization of Pure RhlR Antagonists against Pseudomonas aeruginosa Infections” (J Med Chem, 2020) come the findings set out here.

Assay [1] concerns Pseudomonas aeruginosa. As to the kind of experiment: Antibacterial activity against Pseudomonas aeruginosa assessed as bacterial growth at 10 uM incubated for 24 hrs relative to control. It is filed as functional. In outline:
(§1)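 P. aeruginosa overnight culture (OD595 1.0) diluted 1:20 in AB medium (pH 7.5, 1% glucose, casamino acids, arginine) with compound, in borosilicate bottles, 37 °C for 24 h without shaking. Growth taken as OD595 of the suspended culture. Attached cells washed twice with PBS, stained with 0.1% crystal violet for 10 min, dye eluted in ethanol and read at 545 nm.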

The target in assay [2] is T1, HTH-type quorum-sensing regulator RhlR (Pseudomonas aeruginosa (strain ATCC 15692 / PAO1 / 1C / PRS 101 / LMG12228)) (UniProt P54292).
T1 sequence (whole entry): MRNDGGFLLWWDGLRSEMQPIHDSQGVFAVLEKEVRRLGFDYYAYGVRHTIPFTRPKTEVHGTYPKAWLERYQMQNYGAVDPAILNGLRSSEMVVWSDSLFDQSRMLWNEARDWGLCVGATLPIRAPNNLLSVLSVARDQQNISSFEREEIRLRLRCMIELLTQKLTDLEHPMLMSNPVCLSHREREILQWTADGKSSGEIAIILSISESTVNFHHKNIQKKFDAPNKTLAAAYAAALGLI
As to the kind of experiment: Modulation of RhlR in Pseudomonas aeruginosa assessed as biofilm formation at 10 uM incubated for 24 hrs under static condition by crystal violet staining based assay relative to control.

Assay [3] addresses T2, Transcriptional regulator MvfR (Pseudomonas aeruginosa PA14) (UniProt A0A072ZLE6).
T2 sequence (whole entry): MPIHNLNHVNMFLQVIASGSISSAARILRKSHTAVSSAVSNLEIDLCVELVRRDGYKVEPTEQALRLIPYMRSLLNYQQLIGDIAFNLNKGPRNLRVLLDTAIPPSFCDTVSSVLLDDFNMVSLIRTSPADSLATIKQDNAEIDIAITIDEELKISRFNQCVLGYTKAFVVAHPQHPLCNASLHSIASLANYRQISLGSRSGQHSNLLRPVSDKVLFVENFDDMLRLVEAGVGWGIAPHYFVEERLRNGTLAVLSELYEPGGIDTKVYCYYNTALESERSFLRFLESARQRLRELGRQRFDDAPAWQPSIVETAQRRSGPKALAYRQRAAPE
Briefly: Antagonist activity at Pseudomonas aeruginosa PqsR expressed in Escherichia coli DH5alpha at 0.1 to 10 uM incubated for 1.5 hrs by luminescence reporter gene assay. For orientation: A reporter such as luciferase makes a cellular process visible.

In assay [4] the target is T1, HTH-type quorum-sensing regulator RhlR (Pseudomonas aeruginosa (strain ATCC 15692 / PAO1 / 1C / PRS 101 / LMG12228)). As to the kind of experiment: Modulation of RhlR in Pseudomonas aeruginosa assessed as reduction in biofilm formation at 10 uM incubated for 48 hrs under dynamic condition by measuring biofilm thickness by 4',6-diamidino-2-phenylindole staining based confocal laser scanning microscopy. In outline:
(§2)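 Drip-flow reactor with glass slides, fed continuously at 0.3 mL/min with AB medium containing 5% P. aeruginosa (OD595 1.0) plus compound, 37 °C for 48 h. Unattached cells removed with PBS. Volume and thickness obtained with Comstat2.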

For assay [5] the target is unchanged. As to the kind of experiment: Modulation of RhlR in Pseudomonas aeruginosa assessed as reduction in biofilm formation at 10 uM incubated for 48 hrs under dynamic condition by measuring biofilm volume by 4',6-diamidino-2-phenylindole staining based confocal laser scanning microscopy. The essentials:
as §2

Assay [6] shares this target. As to the kind of experiment: Agonist activity at Pseudomonas aeruginosa RhlR expressed in Escherichia coli DH5alpha assessed as relative protein activity at 100 uM incubated for 1.5 hrs by luminescence reporter gene assay relative to control.
Assay [7] has the same target. Briefly: Antagonist activity at Pseudomonas aeruginosa RhlR expressed in Escherichia coli DH5alpha assessed as relative protein activity at 100 uM incubated for 1.5 hrs in presence of N-butyryl-L-homoserine lactone by luminescence reporter gene assay relative to control. Details: scale not given: the % may be the effect or the level left. The essentials:
(§3)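 E. coli DH5α sdiA mutant carrying RhlR and rhlA::lacZ plasmids, at OD595 0.3 in LB. Compound given with BHL (10 µM per footnote) and 0.4% arabinose, 37 °C for 1.5 h.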

The target is the same in assay [8]. Briefly: Modulation of RhlR in Pseudomonas aeruginosa assessed as biofilm formation at 100 uM incubated for 24 hrs under static condition by crystal violet staining based assay relative to control.
The target is the same in assay [9]. As to the kind of experiment: Antagonist activity at RhlR in Pseudomonas aeruginosa assessed as rhamnolipid production at 100 uM incubated for 24 hrs by Orcinol staining based assay relative to control. More on the design: scale not given: the % may be the effect or the level left.
The test system of assay [10] is Pseudomonas aeruginosa. Briefly: Downregulation of rhlA expression in biofilm of Pseudomonas aeruginosa at 10 uM after 24 hrs by RT-qPCR analysis relative to control. Type of assay: functional. The essentials: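 P. aeruginosa (OD595 1.0) diluted 1:20 in AB medium with compound in borosilicate bottles, 37 °C for 24 h. Total RNA extracted from biofilm cells and run by SYBR RT-qPCR with QS-gene primers. Cycling: 95 °C 10 s, then 40 cycles of 95 °C 10 s and 60 °C 10 s.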

Assay [11] concerns Pseudomonas aeruginosa. As to the kind of experiment: Antibacterial activity against Pseudomonas aeruginosa assessed as bacterial growth at 100 uM incubated for 24 hrs relative to control. It is filed as functional. In outline: as §1
In assay [12] the target is T2, Transcriptional regulator MvfR (Pseudomonas aeruginosa PA14). Briefly: Agonist activity at Pseudomonas aeruginosa PqsR expressed in Escherichia coli DH5alpha at 0.1 to 10 uM incubated for 1.5 hrs by luminescence reporter gene assay.
Assay [13] addresses T3, Transcriptional activator protein LasR (Pseudomonas aeruginosa (strain ATCC 15692 / PAO1 / 1C / PRS 101 / LMG12228)) (UniProt P25084).
T3 sequence (whole entry): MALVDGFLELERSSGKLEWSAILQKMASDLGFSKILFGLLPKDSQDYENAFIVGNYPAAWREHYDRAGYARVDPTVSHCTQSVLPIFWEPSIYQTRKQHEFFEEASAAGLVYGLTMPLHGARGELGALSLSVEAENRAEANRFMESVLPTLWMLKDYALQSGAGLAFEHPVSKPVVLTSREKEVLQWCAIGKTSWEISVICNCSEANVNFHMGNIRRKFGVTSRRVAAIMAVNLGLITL
As to the kind of experiment: Agonist activity at Pseudomonas aeruginosa LasR expressed in Escherichia coli DH5alpha at 0.1 to 10 uM incubated for 1.5 hrs by luminescence reporter gene assay.

For assay [14], the target named is T1, HTH-type quorum-sensing regulator RhlR (Pseudomonas aeruginosa (strain ATCC 15692 / PAO1 / 1C / PRS 101 / LMG12228)). As to the kind of experiment: Agonist activity at Pseudomonas aeruginosa RhlR expressed in Escherichia coli DH5alpha assessed as relative protein activity at 1000 uM incubated for 1.5 hrs by luminescence reporter gene assay relative to control.

Assay [15] shares this target. Briefly: Antagonist activity at RhlR in Pseudomonas aeruginosa assessed as rhamnolipid production at 10 uM incubated for 24 hrs by Orcinol staining based assay relative to control. Details: scale not given: the % may be the effect or the level left.
For assay [16] the target is unchanged. As to the kind of experiment: Antagonist activity at Pseudomonas aeruginosa RhlR expressed in Escherichia coli DH5alpha assessed as relative protein activity at 10 uM incubated for 1.5 hrs in presence of N-butyryl-L-homoserine lactone by luminescence reporter gene assay relative to control. Details: scale not given: the % may be the effect or the level left. In outline: as §3

For assay [17] the target is unchanged. Briefly: Modulation of RhlR in Pseudomonas aeruginosa assessed as inhibition of biofilm formation at 10 uM incubated for 24 hrs under static condition by crystal violet staining based assay relative to control. Details: scale not given: the % may be the effect or the level left. The essentials:
as §1

For assay [18] the target is unchanged. As to the kind of experiment: Modulation of RhlR in Pseudomonas aeruginosa assessed as inhibition of biofilm formation at 100 uM incubated for 24 hrs under static condition by crystal violet staining based assay relative to control. Details: scale not given: the % may be the effect or the level left. The essentials:
as §1

Assay [19] deals with T3, Transcriptional activator protein LasR (Pseudomonas aeruginosa (strain ATCC 15692 / PAO1 / 1C / PRS 101 / LMG12228)). As to the kind of experiment: Antagonist activity at Pseudomonas aeruginosa LasR expressed in Escherichia coli DH5alpha at 0.1 to 10 uM incubated for 1.5 hrs by luminescence reporter gene assay.

Activity calls are given as the source filed them. The rule behind the calls is not given here.

`CCCC(=O)NC1CCCC1`: the Activity came to 95% in the assay with Pseudomonas aeruginosa [1]; 84% in assay [2]; 20.2 µm in [4]; 14.4 um3/um2 in assay [5]; 4% in assay [6]; 54% in [7]. For the same compound, the Activity in assay [8] is 69%; in assay [9], 45%; in the assay on Pseudomonas aeruginosa [10] it was 65 - 79%; in the assay with Pseudomonas aeruginosa [11] it was 98%; in assay [14] it was 37%; in assay [15], 58%. Besides, the Activity in assay [16] amounted to 74%. Besides, the outcome in [3], in [12] and in [13] was inactive.
As to `CCCC(O)CC(=O)CCc1ccc(O)c(OC)c1` (configuration not stated), the outcome in [3], in [12], in [13] and in assay [19] was inactive. The Activity is 14 to 32% in assay [17]; 3 to 4% in assay [6]; 29 to 53% in assay [18]; 54 to 69% in assay [7]; 65 - 79% with Pseudomonas aeruginosa [10].
Turning to `CCCC(O)CC(=O)/C=C/c1ccc(F)c(F)c1` (configuration not stated), the Activity was 101% in the assay on Pseudomonas aeruginosa [1]; 72% in assay [2]; 2% in assay [6]; 20% in assay [7]; 53% in [8]; 50% in assay [9]. The Activity in the assay with Pseudomonas aeruginosa [11] was determined as 105%; in [14], 5%; in assay [15], 63%; in assay [16] it was 60%.
Take `CCCCCC(=O)/C=C/c1ccc(F)c(F)c1`: the Activity was determined as 103% in the assay with Pseudomonas aeruginosa [1]; 80% in [2]; 4% in assay [6]; 51% in assay [7]; 61% in assay [8]; 62% in assay [9]. Besides, the Activity in the assay with Pseudomonas aeruginosa [11] is 103%; in assay [14], 3%; in assay [15] it was 64%; in [16] it was 53%.
On to `CCCC(O)CC(=O)/C=C/c1ccc(O)c(O)c1` (configuration not stated), for which the Activity with Pseudomonas aeruginosa [1] was 99%; in [2], 84%; in assay [6] it was 3%; in assay [7], 43%; in [8], 72%; in assay [9], 50%. For the same compound, the Activity in the assay on Pseudomonas aeruginosa [11] stood at 104%; in assay [14] it was 5%; in [15], 56%; in assay [16], 60%.
As for `CCCC(O)CC(=O)/C=C/c1ccc(O)c(OC)c1` (configuration not stated), the Activity with Pseudomonas aeruginosa [1] came to 102%; in [2] it was 82%; in assay [6], 4%; in [7] it was 65%; in [8], 65%; in [9], 57%. The Activity is 95% in the assay with Pseudomonas aeruginosa [11], 5% in assay [14], 73% in [15] and 73% in assay [16].
With `CCC[C@H](O)C#Cc1ccc(F)c(F)c1`, the Activity came out at 98% in the assay with Pseudomonas aeruginosa [1]; 79% in assay [2]; 3% in assay [6]; 38% in [7]; 64% in [8]; 52% in assay [9]. The Activity in the assay with Pseudomonas aeruginosa [11] was determined as 99%; in assay [14], 5%; in assay [15], 59%; in [16] it was 59%.
Take `CCCCC[C@H](O)CC(=O)CCc1ccc(O)c(OC)c1` [GINGEROL]: the Activity in the assay on Pseudomonas aeruginosa [1] is recorded as 96%; with Pseudomonas aeruginosa [10] it was 38%; in the assay with Pseudomonas aeruginosa [11] it was 101%. Moreover, the outcome in [3], in assay [12] and in assay [13] was inactive. The outcome in assay [19] was Active.
On to `CCCC(O)C#Cc1ccc(F)c(F)c1` (racemic), for which the Activity in the assay with Pseudomonas aeruginosa [1] stood at 100%; in assay [2], 73%; in assay [6], 3%; in [7], 32%; in [8], 60%; in assay [9] it was 49%. Besides, the Activity in the assay with Pseudomonas aeruginosa [11] came to 104%; in assay [14], 5%; in assay [15] it was 73%; in assay [16], 45%.
In the case of `CCC[C@@H](O)C#Cc1ccc(F)c(F)c1`, the Activity with Pseudomonas aeruginosa [1] was 98%; in [2], 74%; in [6], 3%; in [7], 25%; in assay [8], 60%; in [9] it was 48%. The Activity with Pseudomonas aeruginosa [11] amounted to 102%; in assay [14], 5%; in assay [15], 60%; in assay [16] it was 45%.
Regarding `CCCC(O)CC(=O)/C=C/c1cccc(OC)c1` (configuration not stated), the Activity is 96% with Pseudomonas aeruginosa [1]; 88% in assay [2]; 2% in assay [6]; 94% in [7]; 73% in [8]; 83% in assay [9]. Further, the Activity worked out at 95% with Pseudomonas aeruginosa [11], 4% in [14], 91% in assay [15] and 89% in assay [16].
